Screens from PubChem BioAssay.
PP1 counter – blocks human PP1-alpha phosphatase, a PP5 counter-screen | purified PP1alpha, OMFP fluorescence | AID 2235 | P62136 | hit rate 0.9% among 320,000 | inhibition, % at 6.7 µM;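 active = inhibition above the mean inhibition of all tested compounds plus 3 SD, computed separately for each screening campaign, cut at about 15% in these data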
m5-HT2A agonist – activates the mouse 5-HT2A serotonin receptor. CHO-K1 mHTR2A beta-arrestin complementation, luminescence; percent of 30 µM serotonin response. P35363. hit rate 0.66% among 360,000. activation, % at 7.6 µM;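 active = activation above a run cutoff, the mean activation of all tested compounds plus 3 SD, cut at about 14% in these data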
Target sequence (P35363 whole entry, looked up): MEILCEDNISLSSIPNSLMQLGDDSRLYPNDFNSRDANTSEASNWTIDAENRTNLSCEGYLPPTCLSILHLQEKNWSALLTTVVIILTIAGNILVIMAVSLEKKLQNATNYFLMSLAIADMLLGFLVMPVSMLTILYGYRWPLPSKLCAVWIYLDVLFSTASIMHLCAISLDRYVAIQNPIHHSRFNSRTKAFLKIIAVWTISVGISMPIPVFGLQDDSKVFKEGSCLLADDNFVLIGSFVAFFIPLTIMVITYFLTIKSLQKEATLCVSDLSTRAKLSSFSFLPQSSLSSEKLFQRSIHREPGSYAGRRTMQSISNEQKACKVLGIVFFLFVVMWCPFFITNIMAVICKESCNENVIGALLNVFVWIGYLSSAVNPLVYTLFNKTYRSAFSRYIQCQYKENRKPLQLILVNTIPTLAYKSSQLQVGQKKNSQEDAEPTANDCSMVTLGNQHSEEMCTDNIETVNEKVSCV
PP5 primary – blocks human protein phosphatase 5 activity; purified PP5c, OMFP substrate fluorescence; inhibition, % at 6.7 µM; hit rate 0.18% among 320,000; AID 1987;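 active = inhibition above the campaign's mean inhibition across all tested compounds plus 3 SD, cut at about 9.5% in these data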
T cell HTS – T cell immune modulation candidate; response (vesicle binding), % at 7 µM; hit rate 0.068% among 330,000; 2C CD8+ T cell-vesicle binding, flow cytometry; hits give low values;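 active = response, share of CD8 T cells binding vesicles, and their 90th percentile fluorescence all below set limits, cut at about 80% in these data, passing the limit was not always enough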;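 note: values below 100% mean blocked vesicle binding to the CD8+ T cells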
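material = purified 2C TCR transgenic mouse naive CD8+ T cells | controls = Unloaded micro-vesicles (low), QL9 vesicles with 0.7% DMSO (high) | detection = cytometric PE anti-B7-1 and Alexa647 anti-CD8 signals after 1% paraformaldehyde fixation | incubation = binding step 1.5 h, 37 °C, antibody labelling 20 min, ice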
JMJD2C inh – human JMJD2C demethylase inhibition; GST-JMJD2C(1-420) H3K9me3 demethylation, DELFIA europium; Q9H3R0; AID 2099; inhibition, % at 2.35 µM; hit rate 0.069% among 330,000;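 active = more than half of a compound's replicate wells show inhibition beyond 50%, single wells judged on their own value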;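 note: signal counts dimethyl H3K9 product captured on neutravidin plate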
PP1 inh confirm – confirmation of human PP1 phosphatase inhibitors. shares compounds with PP1 counter. hit rate 52% among 1,900. AID 2358. purified PP1alpha, OMFP substrate fluorescence. inhibition, % at 6.7 µM;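 active = mean PP1 inhibition above a set limit taken from the earlier primary screen, cut at about 15% in these data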
PP5 counter – inhibits human PP5 phosphatase in PP1 counter-screen; shares compounds with PP1 counter; purified PP5c, OMFP fluorescence; inhibition, % at 6.7 µM; hit rate 4% among 1,900; AID 2360;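 active = mean PP5 inhibition over triplicate wells above about 9.5% taken from the earlier PP1 screen, limit read from the data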
Large screens that a line does not name were inactive (follow-up assays come after a bar, where shown); ! = not active in a repeat. Compounds with a hit are over-represented: about 1.7% of the library has one in this group of screens.

CC1(C(=O)NS(=O)(=O)c2cccs2)CCN1C(=O)Cc1ccc(Cl)cc1Cl (configuration not stated)	none (no result: PP1 counter, PP5 primary, T cell HTS, JMJD2C inh)
O=C(Nc1ccc(Cl)cc1)Nc1nnc(SCc2ccc(Cl)cc2)s1	none
O=C(CSS(=O)(=O)O)N1CCN(C(=O)c2ccoc2)CC1	none
CN[C@H]1CCc2cc(OC)c(OC)c(OC)c2-c2ccc(N(C)CC(OC)OC)c(=O)cc21	none
Cc1ccc(OCC(=O)Nc2sc3c(c2C#N)CC(C)(C)NC3(C)C)cc1	none
Cc1cc(C)c2nc(N3C(=O)C(O)=C(C(=O)c4ccco4)C3c3cccc(O)c3)sc2c1 (configuration not stated)	PP1 counter 34 | PP1 inh confirm 26 | PP5 counter inactive
N#CCCn1nc2c(c1N)CCC2	none (no result: PP1 counter, PP5 primary, T cell HTS, JMJD2C inh)
Cn1c(SCC(=O)NCC2CCCO2)nnc1-c1ccco1 (configuration not stated)	none (no result: JMJD2C inh)
CCCn1c(=O)c(C(=O)NNS(=O)(=O)c2ccc(Cl)cc2)c(O)c2ccccc21	PP1 counter 22 | PP1 inh confirm 16 | PP5 counter inactive
COc1ccc(C)cc1NC(=O)c1sc2ncnc(N3CCN(c4ccccn4)CC3)c2c1C	none
Cc1ccc2nc(NNC(=O)c3ccc(S(=O)(=O)N4CCc5ccccc5C4)cc3)sc2c1	PP1 counter 28.6 | PP1 inh confirm 25.0 | PP5 counter inactive
C#CCOCCOCCOCCNc1nc(N2CCN(C(=O)CCCCCCCCCCNC(=O)[C@H]([C@@H](C)CC)n3cc(CCCCN=C(N)N)nn3)CC2)nc(N2CCN(C(=O)CCCCCCCCCCNC(=O)[C@@H]([C@H](C)O)n3cc(C)nn3)CC2)n1	PP1 counter 56 | PP1 inh confirm 47 | PP5 counter inactive
CSc1nc(SCC(=O)NC(c2ccccc2)c2ccccc2)c2c3c(sc2n1)CN(C)CC3	PP1 counter 16
Cc1[nH]n(-c2ccccc2)c(=O)c1C(C[N+](=O)[O-])c1ccc(Br)cc1 (configuration not stated)	none
CN1OC[C@@H]2CN(C(=O)C(C)(C)C)[C@H](c3cccc(Oc4ccccc4)c3)C[C@@H]21	none (no result: PP1 counter, PP5 primary, T cell HTS, JMJD2C inh)
CCC(C)C(NC(=O)C1CCC(C)CC1)C(=O)Nc1cc(OC)ccc1OC (configuration not stated)	none
CC1=C(C)CC(C(=O)NCc2ccccc2F)C(C(=O)O)C1 (configuration not stated)	none
Cc1ccc(CNC(=O)c2ccc(N3CCC4(CC3)CC(c3ccccc3)=NO4)c(NC(=O)c3ccco3)c2)cc1	PP1 counter 20 | PP1 inh confirm 16 | PP5 counter inactive
CCN(CC)CCOc1ccc(/C(=C(/Cl)c2ccccc2)c2ccccc2)cc1	PP1 counter 19.3! | PP1 inh confirm inactive | PP5 counter inactive
CCN(CC)CCN1C(=O)/C(=C\c2ccc(Cl)c([N+](=O)[O-])c2)SC1=Nc1ccc(OC)cc1	PP1 counter 19 | PP1 inh confirm inactive | PP5 counter inactive
CCCCNC(=O)C(c1ccc(OCC(=O)OC)c(C(=O)OC)c1)N(CCOC)C(=O)CCCCCN1C(=O)NC(c2ccc(-c3ccccc3)cc2)C(C(=O)OCc2ccccc2)=C1C (configuration not stated)	PP1 counter 34.7 (no result: m5-HT2A agonist, T cell HTS) | PP1 inh confirm 35.1 | PP5 counter inactive
O=C(Cn1cnc2sc(-c3ccccc3)cc2c1=O)NCc1ccco1	PP1 counter 21.5 | PP1 inh confirm 19.1 | PP5 counter inactive
Cc1ccc(/C=N/Nc2ccnc3cc(Cl)ccc23)c(C)c1	PP1 counter 33.1 | PP1 inh confirm inactive | PP5 counter inactive
CCCCCCN(C(=O)CCCCCN1C(=O)NC(c2ccc(-c3ccccc3)cc2)C(C(=O)OCc2ccccc2)=C1C)C(C(=O)NCCCC)c1ccc(OCC(=O)OC)cc1 (configuration not stated)	PP1 counter 30.1 (no result: m5-HT2A agonist) | PP1 inh confirm 19.9 | PP5 counter inactive
COc1ccc(/C=C/C(=O)NC(=S)Nc2ccc(S(=O)(=O)N=C(N)N)cc2)cc1OC	PP1 counter 20 | PP1 inh confirm 23 | PP5 counter inactive
CC(=O)c1ccc(-n2c(=O)[nH]c(=O)c3c(N)c(C(=O)c4ccc(Cl)cc4)sc32)cc1	PP1 counter 40 | PP1 inh confirm 28 | PP5 counter inactive
CN(c1ccccc1)c1ncccn1	none
CSc1nc(NCC(C)O)c2c3c(sc2n1)CN(C)CC3 (configuration not stated)	none
O=S(=O)(c1ccccc1F)N1CCN(c2nc(-c3cccnc3)nc3ccccc23)CC1	none
CC(=O)NCCNC(=O)C1(C)Cc2c(-c3ccccc3)ccnc2O1 (configuration not stated)	none (no result: PP1 counter, PP5 primary, T cell HTS, JMJD2C inh)
C#CCOCCOCCOCCNc1nc(N2CCN(C(=O)CCCCCCCCCCNC(=O)[C@H](CCCCN)n3cc(C[C@@H](C)CC)nn3)CC2)nc(N2CCN(C(=O)CCCCCCCCCCNC(=O)[C@@H]([C@H](C)O)n3cc(C)nn3)CC2)n1	PP1 counter 61 | PP1 inh confirm 47 | PP5 counter inactive
COc1cccc(CNC(=O)[C@@H]2CCCN2C(=O)[C@H]2CCCCN2C(=O)c2ccccc2C)c1	none (no result: PP1 counter, PP5 primary, T cell HTS, JMJD2C inh)
O=[N+]([O-])c1cc(CN2CCN(c3ccccc3)CC2)c(O)c2ncccc12	PP1 counter 19 | PP1 inh confirm 29 | PP5 counter inactive
CCC(=O)c1ccc(OCC(=O)NCC2(N3CCCCC3)CCCCC2)cc1	none
CC(=O)C[C@@H](O)CC(=O)[C@@H]1OC(=O)[C@@H](C)CCCCc2ccccc21	none (no result: PP1 counter, PP5 primary, JMJD2C inh)
Cc1cccc(C)c1-n1cccc1/C=C1\SC(=S)N(c2cccc(C(=O)O)c2)C1=O	PP1 counter 22 | PP1 inh confirm 23 | PP5 counter inactive
NC(=O)c1ccsc1NC(=O)COC(=O)c1nc(Cl)ccc1Cl	PP1 counter 45 | PP1 inh confirm inactive | PP5 counter inactive
CCCn1c(SCc2nc(-c3cccs3)no2)nnc1-c1ccncc1	none
O=C(C1CCN(S(=O)(=O)c2ccc(Cl)cc2)CC1)N1CCCC1	none
O=C(O)C1Nc2c(Cl)cc(Cl)cc2C2C=CCC12 (configuration not stated)	PP1 counter 24 | PP1 inh confirm inactive | PP5 counter inactive
O=C(COc1ccc([N+](=O)[O-])cc1)Nc1nc(-c2ccccn2)cs1	PP1 counter 41.0 | PP1 inh confirm 37.0 | PP5 counter inactive
Cc1ccc(CCC(=O)Nc2ccc(Br)cc2)o1	none (no result: PP1 counter, PP5 primary)
CN(Cc1ccc(F)cc1)C(=O)c1ccc(NS(=O)(=O)c2ccccc2)cc1	none
O=C(Nc1ccccc1Cl)c1c(F)c(F)c(F)c(F)c1F	none
CSCCC(NC(=O)c1ccccc1Cl)C(=O)NCC(c1ccco1)N1CCCCC1 (configuration not stated)	PP1 counter 44.6 | PP1 inh confirm inactive | PP5 counter inactive
CCOc1ccc(C(=O)Nc2ccc(C(=O)N3CCOCC3)cc2)c(OCC)c1	none
CC(OC(=O)CC1Sc2ccccc2NC1=O)C(=O)NC1CCCC1 (configuration not stated)	none
